Results on 16 compounds are retold here after ChEMBL document CHEMBL1138484, “Synthesis and antiviral activity of 7-benzyl-4-hydroxy-1,5-naphthyridin-2(1H)-one HIV integrase inhibitors” (J Med Chem, 2009).

Data set [1] has as its system MT4. Description: Cytotoxicity against human MT4 cells up to 8 to 10 uM after 5 days by MTS assay. It is filed as cell-based. The note with it: mt4, 120 h. The gist of the method:
(§1)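 MT-4 cells in RPMI with 15% FBS, 10% T-cell growth factor and 10 µg/mL gentamicin, cultured 5 days at 37 °C, 5% CO₂. Compound-induced cytotoxicity (CCIC50) measured by MTS staining at OD 492 nm, in parallel with the HIV-1 IIIB antiviral MTS readout in the same cell line.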
In general terms: Tetrazolium assays rely on reduction of a dye to a coloured formazan, in cell work by metabolically active cells.

Data set [2] can be described thus: Inhibition of HIV recombinant integrase strand transfer assay. On the set-up: species or system Human immunodeficiency virus. The gist of the method: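 Recombinant integrase (2 µM) preassembled with biotinylated donor DNA on streptavidin SPA beads (MOPS pH 7.2, MgCl₂, DTT, 5 min, 37 °C), then washed. Compound in DMSO (6.7% final) preincubated 60 min at 37 °C. [³H] target DNA added at 7 nM final, strand transfer run 25-45 min at 37 °C, EDTA quench, SPA readout. Mean ± standard error.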

Data set [3] relates to Human immunodeficiency virus. The data set is described as follows: Antiviral activity against pseudotype HIV after 2 days in absence of human serum albumin. It is filed as functional, organism-based. The note with it: Human immunodeficiency virus 1, 48 h. The method in brief: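 VSV-G-pseudotyped HIV vector carrying luciferase, harvested from transfected 293T cells. Target 293T cells (2 × 10^4 per well) mixed with vector at about 100K CPM and plated onto compounds in DMEM + 10% FCS. Incubated 2 days at 37 °C, 5% CO2. Luciferase read by Steady Glo luminescence. Values are means ± standard error (N > 1).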

Data set [4] deals with Human immunodeficiency virus. The data set is described as follows: Antiviral activity against pseudotype HIV after 2 days in presence 40 mg/mL human serum albumin. The data set is classed as functional, organism-based. The note with it: Human immunodeficiency virus 1, 48 h. The gist of the method: (§2)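 Pseudotyped HIV luciferase assay in 293T cells (2 × 10^4 per well), 2 days at 37 °C in DMEM + 10% FCS, luminescence read-out. Run with and without added serum protein, 40 mg/mL HSA. Line 5 is the ratio of the IC50 with HSA to the IC50 without.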

The subject of data set [5] is Human immunodeficiency virus 1. The data set is described as follows: Antiviral activity against HIV1 3B infected in human MT4 cells assessed as inhibition of virus-induced cytopathic effect after 5 days by MTS method. It is filed as functional, organism-based. The note with it: Human immunodeficiency virus 1, 3B, MT4, 120 h. The method in brief: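 HIV-1 IIIB infection of MT-4 cells (HTLV-1 transformed) for 1 h at 37 °C, 5% CO2. Cells then added to compounds prediluted in RPMI with FBS and gentamicin; final assay medium had 15% FBS and 10% T-cell growth factor. Incubated 5 days at 37 °C. Virus-induced cytopathic effect read by MTS staining, OD 492 nm. Cytotoxicity measured in parallel.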

The nature of data set [6]: Cytotoxicity against human MT4 cells after 5 days by MTS assay. The data set is classed as cell-based. The note with it: read-out: CCIC50. The gist of the method:
as §1

The subject of data set [7] is MT4. The data set is described as follows: Cytotoxicity against human MT4 cells up to =>7 uM after 5 days by MTS assay. The data set is classed as cell-based. The note with it: mt4, 120 h. The method in brief: as §1
Data set [8] in a line: Therapeutic index, ratio of CCIC50 for human MT4 cells to IC50 for HIV1 3B. It is filed as cell-based. The method in brief: as §1
Data set [9] relates to Human immunodeficiency virus 1. The data set is described as follows: Antiviral activity against HIV1 3B infected in human MT4 cells assessed as inhibition of virus-induced cytopathic effect albumin after 5 days by MTS method in presence of 40 mg/mL human serum albumin. The data set is classed as functional, organism-based. The note with it: Human immunodeficiency virus 1, 3B, MT4, 120 h. The method in brief:
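HIV-1 IIIB infection of MT-4 cells for 1 h at 37 °C, then cells added to prediluted compounds in RPMI with 15% FBS, 10% T-cell growth factor, 10 µg/mL gentamicin, plus 40 mg/mL HSA. 5 days at 37 °C, 5% CO₂. Cytopathic effect read by MTS staining at OD 492 nm. Mean ± standard error where N > 1.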
For orientation: Damage to the host cells serves as the signal in cytopathic effect assays.

Data set [10] has as its system Human immunodeficiency virus 1. Description: Ratio of IC50 for HIV1 3B in presence of human serum albumin to IC50 for HIV1 3B in absence of human serum albumin. The data set is classed as functional. The gist of the method: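 MT-4/HIV-1 IIIB MTS cytopathic-effect assay, 5 days at 37 °C, run in standard medium and again with 40 mg/mL HSA added. The ratio compares the IC50 with HSA to the IC50 without.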

Data set [11] can be described thus: Clearance in CD rat at 1 mg/kg, iv. The data set is classed as ADME, organism-based. More on the design: dose 1 mg/kg, route intravenous. The note with it: in vivo. The method in brief:
(§3)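 Male CD rats, n = 2, given 1 mg/kg iv (1 mL/kg, fasted) in 10% DMSO/15% Solutol/75% 0.05 M […]. Blood drawn via implanted venous cannula at timed intervals over 24 h, EDTA plasma analysed by LC/MS/MS.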

In another data set the test system is Rattus norvegicus. Description: Hepatic blood flow in CD rat at 1 mg/kg, iv. The data set is classed as ADME, organism-based, Liver. On the set-up: dose 1 mg/kg, route intravenous. The note with it: in vivo.
The nature of data set [12]: Volume of distribution at steady state in CD rat at 1 mg/kg, iv. It is filed as ADME, organism-based. On the set-up: dose 1 mg/kg, route intravenous. The note with it: in vivo, read-out: Vdss. The method in brief:
as §3

Data set [13] is described as follows: Oral bioavailability in fasted CD rat at 5 mg/kg. The note with it: in vivo. The data set is classed as ADME, organism-based. The method in brief:
(§4)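 Male CD rats, n = 2 per arm, dosed 5 mg/kg po (5 mL/kg) in 10% DMSO/15% Solutol/75% 0.05 M […]. Fasted arm had food removed the evening before and returned 4 h post-dose; other arm nonfasted. Cannula blood sampled over 24 h, EDTA plasma by LC/MS/MS. Bioavailability referenced to the 1 mg/kg iv arm.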

Data set [14] can be described thus: Oral bioavailability in non fasted CD rat at 5 mg/kg. It is filed as ADME, organism-based. The note with it: in vivo. The method in brief:
as §4

For data set [15], the system named is Human immunodeficiency virus. The data set is described as follows: Ratio of IC50 for pseudotype HIV in presence of human serum albumin to IC50 for pseudotype HIV in absence of human serum albumin. The data set is classed as functional. The gist of the method:
as §2

Molecules are shown by their SMILES. Where only a bound is given, the exact number is not on record here.

The IC50 is the concentration that inhibits the measured activity by half. `COCCNC(=O)c1c(O)c2ncc(Cc3ccccc3)cc2[nH]c1=O`: the Activity entry with MT4 [1] is “Non-toxic”. Further, the concentration for half-maximal inhibition (IC50) in data set [2] came out at 7 nM; in data set [3], 14 nM; in data set [4], 59 nM; in [5], 91 nM. Further, in [6], the CC50 at 120 h is > 10000 nM.
Regarding `CCOC(=O)c1c(O)c2ncc(Cc3ccc(F)cc3)cc2n(CC2CC2)c1=O`, the IC50 in data set [2] came out at 15 nM; in [3] it was 358 nM.
Regarding `CC(C)CNC(=O)c1c(O)c2ncc(Cc3ccc(F)cc3)cc2[nH]c1=O`, in the data set on MT4 [7], the Activity entry was “Non-toxic”. Further, in data set [8], the selectivity ratio was > 100. Further, the concentration for half-maximal inhibition (IC50) was determined as 6 nM in data set [2], 4 nM in data set [3], 2500 nM in [4] and 68 nM in [5]. Moreover, the CC50 at 120 h in data set [6] amounted to 7000 nM.
For `CCNC(=O)c1c(O)c2ncc(Cc3ccc(F)cc3)cc2n(C)c1=O`, in the data set with MT4 [7], the Activity result was “Non-toxic”. Further, the IC50 in data set [2] came to 4 nM; in data set [3] it was 1.6 nM; in data set [4], 661 nM; in [5], 3.5 nM; in data set [9], 4000 nM. In addition, the CC50 at 120 h in [6] is > 50000 nM.
What is called clearance is the rate of elimination divided by the concentration. A higher clearance goes with efficient removal. As a reminder, the bioavailability is the share of a dose that reaches the circulation, judged against a reference dose that is usually intravenous. Higher therefore signals much systemic uptake. For `COCCNC(=O)c1c(O)c2ncc(Cc3ccc(F)cc3)cc2n(C)c1=O`, the IC50 in [2] was 4 nM; in data set [3], 2 nM; in [4] it was 50 nM; in [5], 5 nM; in [9], 48 nM. Also, the CC50 at 120 h in data set [6] is > 20000 nM. In data set [10], the “Ratio IC50” value was <10. The compound also registered a clearance in data set [11] of 11.8 mL/min/kg. The QH with Rattus norvegicus is reported as 20%. Further, the Vd in [12] was found to be 0.6 L/kg. The bioavailability in [13] was determined as 25%; in [14], 20%.
As to `CCOC(=O)c1c(O)c2ncc(Cc3ccccc3)cc2[nH]c1=O`, the IC50 in [2] was 3 nM; in data set [3] it was 3700 nM; in data set [5], > 39500 nM. Besides, in [6], the CC50 at 120 h turned out to be 103000 nM.
Turning to `CCOC(=O)c1c(O)c2ncc(Cc3ccc(F)cc3)cc2[nH]c1=O`, the figures for the IC50 in data set [2], in [3] and in data set [5] were 13 nM, 1200 nM and 1200 nM, respectively.
Take `NC(=O)c1c(O)c2ncc(Cc3ccc(F)cc3)cc2[nH]c1=O`: the “Ratio IC50” value in [15] was 10. In addition, the IC50 in data set [2] amounted to 45 nM; in data set [3], 66 nM; in data set [4] it was 656 nM.
`COCCNC(=O)c1c(O)c2ncc(Cc3ccc(F)cc3)cc2[nH]c1=O`: in the data set with MT4 [1], the Activity result is “Non-toxic”. Also, the 50% inhibitory concentration (IC50) in [2] was found to be 5 nM; in [3] it was 4.2 nM; in data set [4], 36 nM; in data set [5], 36 nM. The CC50 at 120 h in data set [6] is > 8000 nM.
In the case of `COC(=O)c1c(O)c2ncccc2[nH]c1=O`, the IC50 is > 500000 nM in data set [2], > 14000 nM in data set [3] and > 125000 nM in data set [5]. In addition, the CC50 at 120 h in data set [6] was > 125000 nM.
As for `CNC(=O)c1c(O)c2ncc(Cc3ccc(F)cc3)cc2[nH]c1=O`, in the data set with MT4 [7], the Activity result is listed as “Non-toxic”. Besides, in data set [8], the selectivity ratio was > 100. The IC50 in [2] is 6 nM; in data set [3] it was 3.4 nM; in data set [4] it was 119 nM; in data set [5], 30 nM. The CC50 at 120 h in [6] is > 8000 nM.
For the compound `CCOC(=O)c1c(O)c2ncc(Cc3ccc(F)cc3)cc2n(C)c1=O`, the IC50 came to 6 nM in data set [2], 77 nM in [3], 12000 nM in data set [4] and 1300 nM in [5]. The CC50 at 120 h in [6] was found to be 6000 nM.
With `CNC(=O)c1c(O)c2ncc(Cc3ccc(F)cc3)cc2n(C)c1=O`, the Activity result with MT4 [7] is recorded as “Non-toxic”. Moreover, the IC50 was 4.1 nM in data set [2], 1.4 nM in [3], 57 nM in data set [4] and 11 nM in data set [5]. The CC50 at 120 h in data set [6] is 20000 nM.
`COC(=O)c1c(O)c2ncc(Cc3ccccc3)cc2[nH]c1=O`: the IC50 in data set [2] was 8 nM; in data set [3], 14000 nM; in [5], > 125000 nM. The CC50 at 120 h in [6] was > 125000 nM.
On to `CCOC(=O)c1c(O)c2ncc(Cc3ccc(F)cc3)cc2n(CC(C)C)c1=O`, for which the half-maximal inhibitory concentration (IC50) was 22 nM in [2] and 155 nM in [3].
For `O=C(NC1CC1)c1c(O)c2ncc(Cc3ccc(F)cc3)cc2[nH]c1=O`, the Activity entry with MT4 [7] is recorded as “Non-toxic”. Also, the selectivity ratio in [8] is > 100. Also, the IC50 was 10 nM in [2], 8 nM in data set [3], > 14000 nM in [4] and 78 nM in [5]. For the same compound, the CC50 at 120 h in data set [6] is > 8000 nM.
